Measurements reported in ChEMBL document CHEMBL1150314, “Design and synthesis of N-alkyl oxindolylidene acetic acids as a new class of potent Cdc25A inhibitors” (Bioorg Med Chem Lett, 2008).

Molecular target: T1, M-phase inducer phosphatase 1 (Homo sapiens, UniProt P30304)
T1 sequence (P30304 whole entry): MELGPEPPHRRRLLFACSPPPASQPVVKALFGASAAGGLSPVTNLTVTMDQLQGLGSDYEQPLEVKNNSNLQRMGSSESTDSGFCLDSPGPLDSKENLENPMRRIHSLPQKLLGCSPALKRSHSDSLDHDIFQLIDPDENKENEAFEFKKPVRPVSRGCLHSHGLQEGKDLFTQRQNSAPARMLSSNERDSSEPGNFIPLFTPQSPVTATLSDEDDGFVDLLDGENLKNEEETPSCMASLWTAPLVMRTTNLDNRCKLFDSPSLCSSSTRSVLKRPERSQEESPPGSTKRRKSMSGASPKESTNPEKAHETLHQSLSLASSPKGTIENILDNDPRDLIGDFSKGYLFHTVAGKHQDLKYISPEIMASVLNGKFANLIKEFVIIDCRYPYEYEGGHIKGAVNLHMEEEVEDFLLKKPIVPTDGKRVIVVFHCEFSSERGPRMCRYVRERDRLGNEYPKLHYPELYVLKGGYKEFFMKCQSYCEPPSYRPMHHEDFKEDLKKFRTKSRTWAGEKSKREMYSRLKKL
Test: Inhibition of human Cdc25A phosphatase activity
In short: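 Recombinant human Cdc25A catalytic domain; phosphatase activity measured by dephosphorylation of 40 μM O-methylfluorescein monophosphate in 50 mM Tris–HCl pH 8.0, 100 mM NaCl, 1 mM dithiothreitol. IC50 taken as mean of two–five experiments, with standard deviation reported.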

Structure (SMILES) | IC50
CCCCCCCCN1C(=O)/C(=C\C(=O)O)c2ccccc21 | 39 µM
CCCCCCCCCCCCN1C(=O)/C(=N/O)c2ccccc21 | 33 µM
CCCCCCCCCCN1C(=O)/C(=C\C(=O)O)c2ccccc21 | 12 µM
CCCCCCCCCCCCCCN1C(=O)/C(=C\C(=O)O)c2ccccc21 | 1.7 µM
CCCCCCCCCCCCN1C(=O)/C(=C/C(=O)OC)c2ccccc21 | 37 µM
CCCCCCCCCCCCCCCCN1C(=O)/C(=C\C(=O)O)c2ccccc21 | 1.6 µM
CCCCCCCCCCN1C(=O)/C(=C/C(=O)O)c2ccccc21 | 13 µM
CCCCCCCCCCCCN1C(=O)/C(=C/C(=O)O)c2ccccc21 | 2.6 µM
CCCCCCCCCCCCn1cc(CC(=O)O)c2ccccc21 | 8 µM
O=C(O)/C=C1/C(=O)N(CCCc2ccccc2)c2ccccc21 | > 100 µM
CCCCCCCCCCCCN1C(=O)/C(=C\C(=O)O)c2ccccc21 | 2.9 µM
CCCCCCCCCCCCN1C(=O)C(=O)c2ccccc21 | 15 µM
CCCCCCCCCCCCN1C(=O)C(CC(=O)O)c2ccccc21 (stereo not given) | 50 µM
CCCCCCN1C(=O)/C(=C/C(=O)O)c2ccccc21 | > 100 µM
CC(C)CCC[C@@H](C)[C@H]1CCC2/C(=C/C(=O)O)CCC[C@@]21C (stereo not given in full) | 12 µM
CCCCCCCCCCCCCCCCN1C(=O)/C(=C/C(=O)O)c2ccccc21 | 1.9 µM
CCCCCCCCCCCCCCN1C(=O)/C(=C/C(=O)O)c2ccccc21 | 2.3 µM
CCCCCCN1C(=O)/C(=C\C(=O)O)c2ccccc21 | > 100 µM
CCCCCCCCN1C(=O)/C(=C/C(=O)O)c2ccccc21 | 78 µM
CCOCCOCCOCCN1C(=O)/C(=C/C(=O)O)c2ccccc21 | > 100 µM
